ASAP1 GAP inh – blocks human ASAP1-stimulated Arf1 GTP hydrolysis | Q9ULH1 | GDP FP detection | inhibition, % at 16.5 µM | 360,000 compounds, 0.19% hits | AID 624377; in the data active = inhibition above about 25%
Target sequence (Q9ULH1 325-724 limits assumed): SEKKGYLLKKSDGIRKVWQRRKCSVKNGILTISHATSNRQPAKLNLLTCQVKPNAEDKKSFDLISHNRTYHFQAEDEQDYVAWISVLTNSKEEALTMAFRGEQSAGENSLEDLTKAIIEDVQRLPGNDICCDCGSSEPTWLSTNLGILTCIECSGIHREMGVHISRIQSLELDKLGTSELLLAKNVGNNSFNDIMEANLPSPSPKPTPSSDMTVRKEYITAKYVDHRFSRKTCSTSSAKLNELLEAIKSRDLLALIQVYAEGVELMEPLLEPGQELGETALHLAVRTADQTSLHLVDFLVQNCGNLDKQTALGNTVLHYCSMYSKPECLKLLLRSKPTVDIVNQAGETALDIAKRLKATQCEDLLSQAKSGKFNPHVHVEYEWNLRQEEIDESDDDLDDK
Calb FLC – C. albicans growth modulation with fluconazole; AID 1979; C. albicans CaCi-2 + fluconazole, Alamar Blue growth, 48 h; 300,000 compounds, 0.57% hits; growth inhibition, % (concentration not given with the values);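 active = growth inhibition above about 58% in most replicates, limit read from the data, passing the limit was not always enough; inconclusive = exactly half the replicates above a set limit; inactive = most replicates below a set limit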;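 note: all wells also contain fluconazole at 8 µg/ml as a sub-toxic cotreatment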
PHOSPHO1 inh – PHOSPHO1 (human) inhibition | Q8TCT1 | recombinant PHOSPHO1, absorbance phosphatase assay | AID 1565 | 290,000 compounds, 1.1% hits | inhibition, % at 13.3 µM; in the data active = inhibition above about 60%
Target sequence (Q8TCT1 whole entry, looked up): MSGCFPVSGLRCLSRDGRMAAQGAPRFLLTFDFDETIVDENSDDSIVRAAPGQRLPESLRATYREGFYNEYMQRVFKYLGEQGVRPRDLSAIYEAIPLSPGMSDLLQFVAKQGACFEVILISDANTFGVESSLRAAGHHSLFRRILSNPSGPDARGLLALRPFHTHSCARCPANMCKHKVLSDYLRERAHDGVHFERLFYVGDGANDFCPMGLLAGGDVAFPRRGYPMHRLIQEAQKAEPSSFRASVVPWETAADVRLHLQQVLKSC
ARFGAP1 inh – inhibitors of rat ARFGAP1. AID 651572. inhibition, % at 16.5 µM. 360,000 compounds, 0.26% hits. Arfgap1-stimulated ARF1 GTP hydrolysis, GDP FP detection. Q62848;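 active = inhibition above a per-plate limit, mean inhibition of low control wells plus 3 SD, cut at about 25% in these data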
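Material: rat Arfgap1 GAP domain (His6, aa 1-136), purified enzyme. Also added: human ARF1(Δ1-17)-GTP substrate. Compound dosing: 16.5 µM single point, 1.26% DMSO. Timing: enzyme reaction 120 min at 25 °C after 20 min preincubation. Signal: GDP detection by fluorescence polarization. Read-out basis: percent inhibition of GAP-stimulated GDP formation, scaled between DMSO and no-Arfgap1 medians.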
IMP-1 inh – inhibitors of Pseudomonas aeruginosa IMP-1 metallo-beta-lactamase; purified IMP-1, nitrocefin hydrolysis, epi-absorbance fluorescence; inhibition, % at 5.6 µM; 290,000 compounds, 0.45% hits;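 active = inhibition above the mean plus 3 SD of all compounds in the same screening run, cut at about 4.5% in these data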
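System: purified IMP-1; amount: IMP-1 0.2 nM before substrate addition; compound: single dose, 5.6 µM; times: 25 °C, 15 min preincubation, 25 min reaction; signal: Epi-absorbance via hydrolysed-nitrocefin quenching of white-plate fluorescence, 480/530 nm, EDTA stop; benchmarks: DMSO with and without IMP-1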
VIM-2 inh – inhibitors of Pseudomonas aeruginosa VIM-2 metallo-beta-lactamase; purified VIM-2, nitrocefin hydrolysis, epi-absorbance fluorescence; inhibition, % at 5.6 µM; 290,000 compounds, 0.89% hits;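 active = inhibition above the mean of all tested compounds plus 3 SD, cutoff set per screening run, cut at about 7.5% in these data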;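 note: red hydrolysis product quenches plate fluorescence so inhibitors raise well fluorescence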
A number is an active result; 0 = inactive; ? = inconclusive; - = not tested or not shown. Hits are enriched below; roughly 2.6% of the tested compounds scored in any of these assays.

SMILES	ASAP1 GAP inh	Calb FLC	PHOSPHO1 inh	ARFGAP1 inh	IMP-1 inh	VIM-2 inh
O=C(COc1ccc2c(-c3ccccc3)cc(=O)oc2c1)NCCCN1CCOCC1	0	0	0	0	0	0
Oc1ccc(N=Nc2ccc3c(c2)OCCO3)c2cccnc12	0	100	0	0	0	0
CCCCCCCCN1C(=O)[C@@H](CC(=O)NCc2cccc3ccccc23)C[C@@]2(C(=O)OC)C1=C[C@H](C(C)(C)C)O[C@@H]2C	0	-	-	0	-	-
CC(C)(C)Cc1c(-c2ccc(Cl)cc2)nc2c(Cl)cc(C(F)(F)F)cn12	0	-	-	0	-	-
O=C(N/N=C\c1c(O)ccc2ccccc12)c1cncc(Br)c1	0	82	0	0	0	0
Cc1ccc(C2CC(=O)N3CN(c4ccc(Br)cc4)CSC3=C2C#N)o1 (stereo unspecified)	0	0	93	0	0	0
COc1ccc(CC(=O)NNC(=O)c2ccc(NC(C)=O)cc2)cc1	0	0	0	0	9.6	0
CCc1ccc(OCC(=O)NNC(=S)NC(=O)C2CC2)c(Br)c1	0	107	0	0	0	0
Cn1c(SCCCC(=O)c2ccccc2)nnc1-c1ccncc1	0	0	68.0	0	0	0
CO[C@@H]1CN(C)C(=O)c2cc(NC(=O)Nc3cc(F)ccc3F)ccc2OC[C@H](C)N(C(=O)c2cnccn2)C[C@@H]1C	0	-	-	0	-	-
c1ccc2sc(SN3CCOCC3)nc2c1	0	0	65.8	0	0	0
Cc1cc(C(=O)C(C)OC(=O)C2=NNC(=O)CC2)c(C)n1-c1ccc(OC(F)F)cc1 (stereo unspecified)	0	0	0	0	5.2	0
COCC(=O)NCC1CCN(C(=O)C(=O)c2cccs2)CC1	0	-	-	0	-	-
CCCCN(Cc1ccco1)C(=O)c1cc2c(=O)[nH]c3ccc(C)cc3c2s1	0	0	0	0	0	0
COc1ccc(-c2csc(NC(=O)CN3C(=O)NC4(CCCC4)C3=O)n2)c(OC)c1	0	0	-	0	-	-
COc1ccccc1OCCn1cc(/C=N/NC(=O)c2ccncc2)c2ccccc21	0	0	60	0	0	0
COc1cccc(NC(=S)NNC(=O)Cn2nc([N+](=O)[O-])cc2C)c1	0	0	0	0	0	0
CC(NC(=O)COC(=O)Cc1ccc(Cl)cc1)c1ccccc1 (stereo unspecified)	0	-	-	0	-	-
Nc1nc2ccccc2cc1C(=O)NCc1ccc(-c2ccccc2)cc1	0	-	-	0	-	-
Cc1ccc(CO/N=C\Cc2snc(Sc3ncc(C(F)(F)F)cc3Cl)c2C#N)cc1	0	0	95	0	0	0
CCOc1ccc2noc3c2c1C(=O)c1ccccc1-3	0	0	61.9	0	0	0
O=C(CC1CCCC1)N[C@@H](Cc1cccnc1)C(=O)N1CCC[C@H]1C(=O)NC1CCCC1	0	-	-	0	-	-
Nc1nc2c(ncn2[C@@H]2O[C@H](C(=O)N[C@H](Cc3ccccc3)C(=O)NC3CCCCC3)[C@@H](O)[C@H]2O)c(=O)[nH]1	0	-	-	0	-	-
COc1cccc(C(=O)N[C@H](C(=O)N2CCC[C@H]2C(=O)NCCc2ccccc2Cl)C(C)C)c1	0	-	-	0	-	-
COc1ccc([C@H]2C[C@H](n3cc(COC(=O)c4ccccc4)nn3)[C@@H](O)CN2C(=O)C2CCCCC2)cc1	0	-	-	0	-	-
SMILES	ASAP1 GAP inh	Calb FLC	PHOSPHO1 inh	ARFGAP1 inh	IMP-1 inh	VIM-2 inh
S=c1[nH]nc(-c2ccco2)n1-c1ccc(Cl)cc1	0	0	0	0	0	0
Cc1ccccc1N=Nc1ccc(O)c2ncccc12	0	0	0	0	0	0
COc1ccc(C2NC(=O)NC(c3ccccc3)=C2c2nc3ccccc3s2)cc1 (stereo unspecified)	0	0	0	0	0	0
O=C(COC(=O)CCC(=O)c1cccs1)NC(=O)c1ccc(OC(F)F)cc1	0	0	0	0	4.8	0
COc1cc(S(=O)(=O)N2CCOCC2)ccc1NC(=O)CSc1nnc(N)s1	0	0	65	0	0	0
O=C(CSc1ccc2nnc(-c3ccccn3)n2n1)Nc1ccccc1	0	0	0	0	0	0
C=CCc1ccccc1OCC(=O)OCCNC(=O)c1cccnc1	0	0	71	0	0	0
O=C(N/N=C/c1ccc(O)c2ncccc12)c1cccc(Br)c1	0	116	0	0	0	0
CCc1nn2c(=O)cc(COc3ccc(/C=C4\C(=N)N5N=C(C)SC5=NC4=O)cc3)nc2s1	0	0	61	0	0	0
O=C(c1ccc(Cn2c(=O)[nH]c3ccccc3c2=O)cc1)N1CCN(c2ccc(F)cc2)CC1	0	63	0	0	0	0
CCC1S/C(=C(\C#N)C(=O)NCc2ccco2)N(c2ccc(F)cc2)C1=O (stereo unspecified)	0	0	76	0	0	0
CCCc1cc(C(=O)Nc2sc3c(c2C#N)CCC3)no1	0	84	0	0	0	0
COc1ccc(CNC(=O)CN2C(=O)COc3ccc(S(=O)(=O)NC4CCCC4)cc32)cc1	0	0	0	0	0	0
Cn1nc(-c2ccc(N3CCCCC3)c(NC(=O)c3ccco3)c2)c2ccccc2c1=O	0	0	0	0	0	0
Cn1c2ccccc2c(=O)c2cc(C#CC3(O)CCCCC3)ccc21	0	0	0	0	0	0
O=S1(=O)N[C@H](Cc2ccccc2)COc2cccc(F)c21	0	-	-	0	-	-
O=C(NCC1CCCO1)C1CCCN1C(=O)Nc1ccc(Cl)cc1 (stereo unspecified)	0	0	60.1	0	0	0
CCOc1ccc2c(c1)c1nnc(SCC(=O)N3CCCCC3C)nc1n2C (stereo unspecified)	0	0	0	0	0	0
O=C(COc1ccccc1)N(Cc1cccc(F)c1)C1CCS(=O)(=O)C1 (stereo unspecified)	0	0	0	0	0	0
CCCNC(=O)C1(C)CCN(C(=O)Cc2ccc3ccccc3c2)C1 (stereo unspecified)	0	-	-	0	-	-
COC(=O)c1cc2c(c3c4cc(F)ccc4n(S(=O)(=O)c4ccccc4)c13)C(=O)N(Cc1ccc(C(F)(F)F)cc1)C2	0	-	-	0	-	-
O=C(CN1C(=O)C2CCCCC2C1=O)Nc1nc(-c2ccccn2)cs1 (stereo unspecified)	0	0	71	0	0	0
CCCCc1nnc(NC(=O)C(C)Sc2nc(N)cc(=O)[nH]2)s1 (stereo unspecified)	0	76	0	0	0	0
CC(C)Cc1nnc(NC(=O)CN2C(=O)c3ccccc3C2=O)s1	0	0	0	0	0	0
C=CCN1C[C@H](COC(=O)CSc2ccccc2)Oc2cccc(F)c2S1(=O)=O	0	-	-	0	-	-
SMILES	ASAP1 GAP inh	Calb FLC	PHOSPHO1 inh	ARFGAP1 inh	IMP-1 inh	VIM-2 inh
Cn1c(Cc2c[nH]c3ccccc23)n[nH]c1=S	0	0	89	0	0	0
CCOc1ccc([N+](=O)[O-])cc1CNC1CCCCCCC1	0	0	-	0	39	0
O=S(=O)(O)c1cccc2c(N=Nc3ccc(O)c4ncccc34)cccc12	-	84	0	-	0	0
CCOC(=O)C1CCN(S(=O)(=O)c2cccc(-c3cn4cccc(C)c4n3)c2)CC1	0	-	0	0	0	0
COc1ccc(NC(=O)NNC(=O)c2ccc(-c3ccccc3)cc2)cc1	0	0	0	0	4.9	0
CCOc1ccc(S(=O)(=O)NN)cc1	0	0	92.4	0	0	0

Screening results deposited in PubChem by several laboratories.
